Columns and labels:
[1] = Stability of DUV in spiked human plasma samples; assay type: in vitro ADME
[2] = Stability of stock and working standard solutions of DUV; assay type: physicochemical; conditions: refrigerator temperature (8°C) for 30 days
Summary of the method: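 Stock solutions (1.0 mg mL–1 in acetonitrile) and working standards diluted in mobile phase were held 24 h at room temperature and 30 days refrigerated (below 10°C). They were then analysed by the HPLC-FD method against freshly spiked calibration standards.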

C[C@H](Nc1ncnc2[nH]cnc12)c1cc2cccc(Cl)c2c(=O)n1-c1ccccc1 [DUV, 8-chloro-2-phenyl-3-[(1S)-1-(7H-purin-6-ylamino)ethyl]isoquinolin-1-one]
Time stable in spiked human plasma ([1]; autosampler storage conditions): ≥ 48 h
Time stable in spiked human plasma ([1]; room temperature on the bench): ≥ 6 h
Stability in spiked human plasma ([1]; three freeze–thaw cycles): stable
Stability in spiked human plasma ([1]; −80°C for 60 days): stable
Stability of stock and working standard solutions [2]: stable
